From ChEMBL document CHEMBL2086235, “A novel thiazolidine compound induces caspase-9 dependent apoptosis in cancer cells” (Bioorg Med Chem, 2012)
Activity calls are given as the source filed them. No cut-off for these calls is given here.

What was measured:
[1] = tested on: Huh-7; assay: Growth inhibition of human HuH7 cells incubated for 48 hrs by Giemsa staining; type: functional, cell-based
Method in brief: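 Cells grown overnight, compound added from DMSO solution, then incubated 48 h more. Attached cells stained with Giemsa and photographed; qualitative read-out.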

[2] = tested on: Huh-7; assay: Induction of cell death in human HuH7 cells at 2.5 to 40 uM incubated for 72 hrs by SRB assay; type: functional, cell-based
Method in brief: (§1)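 Cells seeded and grown 24 h at 37 °C, then treated 72 h in triplicate. Fixed with cold 10% TCA 1 h at 4 °C, stained with 0.4% SRB in 1% acetic acid 10 min, washed in 1% acetic acid. Dye solubilized in 10 mM Tris base; absorbance read at 515 nm. Normalized to DMSO control and Tz; three independent experiments.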

[3] = tested on: HCT-116; assay: Induction of cell death in human HCT116 cells at 2.5 to 40 uM incubated for 72 hrs by SRB assay; type: functional, cell-based; method in brief: as §1
[4] = tested on: MCF7; assay: Induction of cell death in human MCF7 cells at 2.5 to 40 uM incubated for 72 hrs by SRB assay; type: functional, cell-based; method in brief: as §1
[5] = tested on: BT-20; assay: Cytotoxicity against human BT20 cells incubated for 72 hrs by SRB assay; type: functional, cell-based; details: BT-20, 72 h
Method in brief: (§2)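 Cells grown in DMEM with 10% FCS, 2 mM L-glutamine, NEAA and antibiotics at 37 °C, 5% CO2, then seeded at 1000–5000 cells/well and grown 24 h. Compounds were added from DMSO for 72 h, following NCI guidelines. Cells were fixed in cold 10% TCA for 1 h at 4 °C and stained with 0.4% SRB in 1% acetic acid for 10 min. Bound dye was dissolved in 10 mM Tris and absorbance read at 515 nm.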

[6] = tested on: HepG2; assay: Induction of apoptosis in human HepG2 cells assessed as cytochrome c release at 10 uM incubated for 48 hrs by immunostaining; type: functional, cell-based
Method in brief: (§3)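 After 48 h exposure, coverslip-grown cells fixed in 4% paraformaldehyde, permeabilized in ice-cold acetone, blocked in 3% BSA 1 h at 37 °C. Anti-cytochrome c monoclonal applied overnight at 4 °C, then FITC anti-mouse secondary 1 h at room temperature. Diffuse cytoplasmic staining scored by fluorescence microscopy.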

[7] = tested on: Huh-7; assay: Cell cycle arrest in human HuH7 cells assessed as subG1/G1 phase accumulation at 5 uM incubated for 12 hrs to 24 hrs by propidium iodide staining based flow cytometry; type: functional
Method in brief: (§4)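 Cells seeded 100,000-200,000 per dish, grown 24 h, then held a further day in starvation medium (1% FBS, 1% P/S, 1% NEAA in DMEM). Treated with compound or DMSO, harvested by trypsinization, fixed in ice-cold 70% ethanol at 4 °C. Stained 40 min at 37 °C in the dark with propidium iodide, RNase A and Triton X-100 in PBS. G1 = 2N, G2 = 4N; >4N cells gated out.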

[8] = Cytotoxicity against human FOCUS cells incubated for 72 hrs by SRB assay; type: functional, cell-based; method in brief: as §2
[9] = tested on: CAMA-1; assay: Induction of cell death in human CAMA1 cells at 0.02 uM incubated for 72 hrs by real-time cell analysis; type: functional, cell-based
Method in brief: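 Cells (1000-5000/well) on impedance plates monitored by real-time cell analysis. Treated about 24 h after seeding, in log phase, and followed 72 h against DMSO controls. Inhibition (%) = (1 − CI treated/CI DMSO) × 100. At least three repeats.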

[10] = tested on: Huh-7; assay: Induction of apoptosis in human HuH7 cells assessed as DNA fragmentation at 10 uM incubated for 48 hrs by TUNEL assay; type: functional, cell-based
Method in brief: (§5)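 Cells grown overnight on coverslips, then exposed 48 h. Fixed in cold methanol; TUNEL done with an in situ cell death detection kit. Nuclei counterstained with Hoechst 33258 (3 μg/mL, 5 min, dark) and viewed by fluorescence microscopy.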

[11] = tested on: T47D; assay: Cytotoxicity against human T47D cells incubated for 72 hrs by SRB assay; type: functional, cell-based; method in brief: as §2
[12] = tested on: CAMA-1; assay: Cytotoxicity against human CAMA1 cells incubated for 72 hrs by SRB assay; type: functional, cell-based; details: CAMA-1, 72 h; method in brief: as §2
[13] = tested on: HepG2; assay: Increase in caspase-8 activation in human HepG2 cells at 10 uM incubated for 12 hrs in presence of 50 uM caspase-9 inhibitor z-LEHD-fmk by Caspase Glo assay; type: functional, cell-based
Method in brief: (§6)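 HepG2 pre-incubated 24 h at 37 °C with 50 μM of the named caspase inhibitor peptide or DMSO. Medium then replaced with fresh medium holding the same inhibitor plus compound. Caspase activity read by Caspase-Glo luminescence after 12 h. Values normalized to inhibitor-only wells without compound. Two independent experiments in duplicate; t-test.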

[14] = Cytotoxicity against human MV cells incubated for 72 hrs by SRB assay; type: functional, cell-based; method in brief: as §2
[15] = tested on: HepG2; assay: Cytotoxicity against human HepG2 cells incubated for 72 hrs by SRB assay; type: functional, cell-based; details: HepG2, 72 h; method in brief: as §2
[16] = tested on: Huh-7 (Homo sapiens); assay: Induction of cell death in human Huh7 cells at 10 uM incubated for 72 hrs by real-time cell analysis
[17] = tested on: FOCUS; assay: Induction of apoptosis in human FOCUS cells assessed as cytochrome c release at 10 uM incubated for 48 hrs by immunostaining; type: functional, cell-based; method in brief: as §3
[18] = tested on: MCF7; assay: Cytotoxicity against human MCF7 cells incubated for 72 hrs by SRB assay; type: functional, cell-based; details: MCF7, 72 h; method in brief: as §2
[19] = tested on: MFE-296; assay: Cytotoxicity against human MFE296 cells incubated for 72 hrs by SRB assay; type: functional, cell-based; details: MFE-296, 72 h; method in brief: as §2
[20] = tested on: HepG2; assay: Increase in caspase-8 activation in human HepG2 cells at 10 uM incubated for 12 hrs in presence of 50 uM caspase-3 inhibitor z-DEVD-fmk by Caspase Glo assay; type: functional, cell-based; method in brief: as §6
[21] = tested on: Huh-7; assay: Induction of caspase-3 cleavage in human HuH7 cells at 2.5 to 5 uM incubated for 6 to 24 hrs by Western blot; type: functional, cell-based
Method in brief: (§7)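 Huh7 treated with compound or DMSO for 6, 12 or 24 h. Lysates quantified by Bradford and heat-denatured. Blotted onto nitrocellulose and probed with antibodies to cleaved caspase-9, cleaved caspase-3 and caspase-8 (1:500, overnight at 4 °C). Bands quantified by densitometry and normalized to actin.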

[22] = tested on: HepG2; assay: Increase in caspase-9 activation in human HepG2 cells at 10 uM incubated for 12 hrs by Caspase Glo assay; type: functional, cell-based
Method in brief: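 HepG2 pre-incubated 24 h at 37 °C with DMSO, then moved to fresh medium with compound. Caspase-9 activity read by Caspase-Glo after 12 h and normalized to untreated controls. Two independent experiments in duplicate.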

[23] = tested on: Huh-7; assay: Cytotoxicity against human HuH7 cells incubated for 72 hrs by SRB assay; type: functional, cell-based; details: Huh-7, 72 h; method in brief: as §2
[24] = Cell cycle arrest in human Mahlavu cells assessed as subG1/G1 phase accumulation at 5 uM incubated for 12 hrs to 24 hrs by propidium iodide staining based flow cytometry; type: functional; method in brief: as §4
[25] = tested on: HepG2; assay: Increase in caspase-9 activation in human HepG2 cells at 10 uM incubated for 12 hrs in presence of caspase-3 inhibitor z-DEVD-fmk by Caspase Glo assay; type: functional, cell-based; method in brief: as §6
[26] = tested on: HepG2; assay: Induction of apoptosis in human HepG2 cells assessed as DNA fragmentation at 10 uM incubated for 48 hrs by TUNEL assay; type: functional, cell-based; method in brief: as §5
[27] = tested on: Huh-7; assay: Induction of apoptosis in human HuH7 cells assessed as cytochrome c release at 10 uM incubated for 48 hrs by immunostaining; type: functional, cell-based; method in brief: as §3
[28] = tested on: Huh-7; assay: Induction of caspase-8 cleavage in human HuH7 cells at 2.5 to 5 uM incubated for 6 to 24 hrs by Western blot; type: functional, cell-based; method in brief: as §7
[29] = tested on: Huh-7; assay: Induction of caspase-9 cleavage in human HuH7 cells at 2.5 to 5 uM incubated for 6 to 24 hrs by Western blot; type: functional, cell-based; method in brief: as §7
[30] = tested on: HepG2; assay: Increase in caspase-9 activation in human HepG2 cells at 10 uM incubated for 12 hrs in presence of caspase-8 inhibitor z-IETD-fmk by Caspase Glo assay; type: functional, cell-based; method in brief: as §6
[31] = tested on: FOCUS; assay: Induction of apoptosis in human FOCUS cells assessed as DNA fragmentation at 10 uM incubated for 48 hrs by TUNEL assay; type: functional, cell-based; method in brief: as §5
[32] = tested on: HCT-116; assay: Cytotoxicity against human HCT116 cells incubated for 72 hrs by SRB assay; type: functional, cell-based; details: HCT-116, 72 h; method in brief: as §2
[33] = tested on: Huh-7 (Homo sapiens); assay: Induction of cell death in human Huh7 cells at 5 uM incubated for 72 hrs by real-time cell analysis

SMILES: CCOC(=O)[C@@H]1CSC(c2ccccc2)N1C(=O)c1cn(CCCNC(=O)C(F)(F)F)nn1 (stereo not given in full)
- growth inhibition (GI) [1]: inactive

SMILES: CCOC(=O)[C@@H]1CSC(c2ccccc2)N1C(=O)c1cn(CCc2ccc(F)cc2)nn1 (stereo not given in full)
- growth inhibition (GI) [1]: inactive

SMILES: CCOC(=O)[C@@H]1CSC(c2ccccc2)N1C(=O)c1cn(CCc2ccccc2)nn1 (stereo not given in full)
- growth inhibition (GI) [1]: inactive

SMILES: CCOC(=O)[C@@H]1CSC(c2ccccc2)N1C(=O)c1cn(CCc2ccsc2)nn1 (stereo not given in full)
- Activity [2]: inactive
- Activity [3]: inactive
- Activity [4]: inactive
- growth inhibition (GI) [1]: inactive

SMILES: CCOC(=O)[C@@H]1CSC(c2ccccc2)N1C(=O)c1cn(Cc2ccccc2)nn1 (stereo not given in full)
- growth inhibition (GI) [1]: inactive

SMILES: COC(=O)CN(C[C@@H]1CSC(c2ccccc2)N1C(=O)c1ccccc1)C(=O)C(C)(C)C (stereo not given in full)
- growth inhibition (GI) [1]: inactive

SMILES: COC(=O)CN(C[C@@H]1CSC(c2ccccc2)N1C(=O)c1ccccc1)C(=O)c1c(F)c(F)c(F)c(F)c1F (stereo not given in full)
- growth inhibition (GI) [1]: inactive

SMILES: Cc1cn(CC(=O)N2C(c3ccccc3)SC[C@H]2C(=O)NC(C)(C)C)c(=O)[nH]c1=O (stereo not given in full)
- Activity [2]: inactive
- Activity [3]: inactive
- Activity [4]: inactive
- growth inhibition (GI) [1]: inactive

SMILES: Cc1cn(CC(=O)N2C(c3ccccc3)SC[C@H]2C(=O)NC(C)C)c(=O)[nH]c1=O (stereo not given in full)
- growth inhibition (GI) [1]: inactive

SMILES: Cc1cn(CC(=O)N2C(c3ccccc3)SC[C@H]2C(=O)NCCc2ccccc2)c(=O)[nH]c1=O (stereo not given in full)
- growth inhibition (GI) [1]: inactive

SMILES: Cc1cn(CC(=O)N2C(c3ccccc3)SC[C@H]2C(=O)NCc2ccccc2)c(=O)[nH]c1=O (stereo not given in full)
- growth inhibition (GI) [1]: inactive

SMILES: O=C(O)CN(C[C@@H]1CSC(c2ccccc2)N1C(=O)c1ccccc1)C(=O)c1c(F)c(F)c(F)c(F)c1F (stereo not given in full)
- growth inhibition (GI) [1]: inactive

SMILES: O=C(c1c(F)c(F)c(F)c(F)c1F)N(CCc1ccsc1)C[C@@H]1CSC(c2ccccc2)N1C(=O)c1ccccc1 (stereo not given in full)
- growth inhibition (GI) [1]: inactive

SMILES: C#CC(=O)N1C(c2ccccc2)SC[C@H]1C(=O)OCC (mixture of isomers)
- IC50 [5]: 1.6 µM
- Activity [6]: Active
- Activity [7]: Active
- IC50 [8]: 5.47 µM
- Activity [9]: inactive
- Activity [2]: Active
- Activity [10]: Active
- Activity [3]: Active
- IC50 [11]: 7.62 µM
- IC50 [12]: 0.01 µM
- Activity [13]: inactive
- IC50 [14]: 0.41 µM
- IC50 [15]: 10 µM
- Activity [16]: 100%
- Activity [17]: Active
- IC50 [18]: 4.7 µM
- IC50 [19]: 0.5 µM
- Activity [20]: inactive
- Activity [21]: Active
- Activity [22]: Active
- IC50 [23]: 5.3 µM
- Activity [4]: Active
- growth inhibition (GI) [1]: Active
- Activity [24]: Active
- Activity [25]: inactive
- Activity [26]: Active
- Activity [27]: Active
- Activity [28]: inactive
- Activity [29]: Active
- Activity [30]: inactive
- Activity [31]: Active
- IC50 [32]: 9.23 µM
- Activity [33]: 100%

SMILES: CC[C@@]1(O)C(=O)OCc2c1cc1n(c2=O)Cc2cc3ccccc3nc2-1 [CAMPTOTHECIN]
- IC50 [5]: 0.07 µM
- IC50 [8]: < 1 µM
- IC50 [11]: < 1 µM
- IC50 [12]: 0.07 µM
- IC50 [14]: < 1 µM
- IC50 [15]: 0.01 µM
- IC50 [18]: < 1 µM
- IC50 [19]: < 1 µM
- IC50 [23]: 0.15 µM
- IC50 [32]: < 1 µM

SMILES: O=c1[nH]cc(F)c(=O)[nH]1 [FLUOROURACIL]
- IC50 [5]: 47.3 µM
- IC50 [8]: 7.69 µM
- IC50 [11]: 8.91 µM
- IC50 [12]: 1.28 µM
- IC50 [14]: 9.97 µM
- IC50 [15]: 5.7 µM
- IC50 [19]: 30.7 µM
- IC50 [32]: 18.7 µM
